These results are taken from ChEMBL document CHEMBL4316593 (Eur J Med Chem, 2019).

Assay [1] deals with U-87 MG. The experiment in a line: Induction of apoptosis in human U87 cells assessed as change in TNFRSF10C gene expression at cytotoxic IC50 measured after 48 hrs […] relative to control. In kind it is functional, U-87MG ATCC. The essentials: (§1)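 U87 cells grown in MEM with 10% FBS at 37°C, 5% CO2. Cells exposed to IC50 of test compound for 48 hrs, alongside untreated and cisplatin controls, each condition in triplicate. RNA isolated and profiled; differential expression called with DESeq2 (q-value < 0.05, fold change > 1.5), fold change versus untreated.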

Assay [2] relates to U-87 MG. The assay can be described thus: Induction of apoptosis in human U87 cells assessed as change in FOS gene expression at cytotoxic IC50 measured after 48 hrs […] relative to control. The assay is classed as functional, U-87MG ATCC. The gist of the method: as §1
Assay [3] can be described thus: Inhibition of RTK/PI3K/AKT/mTOR signaling in human U87 cells assessed as down regulation of GPATCH11 gene expression at cytotoxic IC50 measured after 48 hrs relative to control. The assay is classed as cell-based. The settings on record: U-87MG ATCC. The essentials: as §1
Assay [4] deals with U-87 MG. The experiment in a line: Cell cycle arrest in human U87 cells assessed as change in CDC6 gene expression at cytotoxic IC50 measured after 48 hrs […] relative to control. The assay is classed as functional, U-87MG ATCC. The essentials: (§2)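 U87 expression profiling. Cells incubated 48hrs at 37°C, 5% CO₂ with the IC₅₀ concentration, alongside a cisplatin and an untreated control, in triplicate. RNA was isolated by one common protocol and profiled. DEGs were called with DESeq2 (q < 0.05, fold change > 1.5) and expressed as fold change versus untreated.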

The subject of assay [5] is U-87 MG. The assay can be described thus: Induction of apoptosis in human U87 cells assessed as change in ACTG1 gene expression at cytotoxic IC50 measured after 48 hrs […] relative to control. The assay is classed as functional, U-87MG ATCC. The gist of the method:
as §1

In assay [6] the test system is U-87 MG. The assay can be described thus: Cell cycle arrest in human U87 cells assessed as change in PCNA gene expression at cytotoxic IC50 measured after 48 hrs […] relative to control. In kind it is functional, U-87MG ATCC. The gist of the method:
as §2

Assay [7] is described as follows: Inhibition of RTK/PI3K/AKT/mTOR signaling in human U87 cells assessed as up regulation of NFATC4 gene expression at cytotoxic IC50 measured after 48 hrs relative to control. The assay is classed as cell-based. The settings on record: U-87MG ATCC. The essentials: (§3)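 Cells were exposed for 48hrs at 37°C in humidified 5% CO₂ to the compound at its previously determined IC₅₀, with Cisplatin at its IC₅₀ and an untreated negative control alongside. Each condition was run in triplicate. RNA was isolated from all samples by the same protocol. Genes were called differentially expressed by DESeq2 at q-value < 0.05 and fold change > 1.5.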

The nature of assay [8]: Inhibition of RTK/PI3K/AKT/mTOR signaling in human U87 cells assessed as up regulation of lemur tyrosine kinase 3 gene expression at cytotoxic IC50 measured after 48 hrs relative to control. The assay is classed as cell-based. The settings on record: U-87MG ATCC.
Assay [9] concerns U-87 MG. The experiment in a line: Induction of DNA damage in human U87 cells assessed as change in DTL gene expression at cytotoxic IC50 measured after 48 hrs […] relative to control. The assay is classed as functional, U-87MG ATCC. The gist of the method:
as §2

For assay [10], the system named is U-87 MG. The experiment in a line: Induction of apoptosis in human U87 cells assessed as decrease in caspase-3/7 activation at cytotoxic IC50 measured after 5 hrs by caspase-glo 3/7 luminescence assay relative to control. The assay is classed as functional, U-87MG ATCC. More on the design: scale not given: the % may be the effect or the level left. The gist of the method: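 Cells grown overnight in 96-well format, then given IC50 for 5 hrs at 37°C, 5% CO2, with negative, positive and blank (medium+DMSO+dye) wells. Equilibrated 30 min at room temperature, Caspase-Glo 3/7 reagent added 1:1 in the dark, luminescence read at 1 hr. Fold change = (test−blank)/(control−blank). Triplicate measurements, at least two independent experiments.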

Assay [11] is described as follows: Inhibition of RTK/PI3K/AKT/mTOR signaling in human U87 cells assessed as up regulation of GGA2 gene expression at cytotoxic IC50 measured after 48 hrs relative to control. The settings on record: U-87MG ATCC. In kind it is cell-based. The essentials:
as §3

Assay [12] in a line: Inhibition of RTK/PI3K/AKT/mTOR signaling in human U87 cells assessed as up regulation of ras homolog family member Q gene expression at cytotoxic IC50 measured after 48 hrs relative to control. The assay is classed as cell-based. The settings on record: U-87MG ATCC.
Assay [13] relates to U-87 MG. The assay can be described thus: Induction of DNA damage in human U87 cells assessed as change in PLK3 gene expression at cytotoxic IC50 measured after 48 hrs […] relative to control. The assay is classed as functional, U-87MG ATCC. The essentials: as §2
The next assay deals with LN-229. The experiment in a line: Cell cycle arrest in human LN229 cells assessed as increase in accumulation at G1-phase at cytotoxic IC50 measured after 48 hrs by propidium iodide staining based fluorescence cell imaging analysis. The assay is classed as functional. The gist of the method: (§4)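 Cell cycle by PI staining. Cells seeded at 1×10^6 and grown overnight at 37°C, 5% CO₂, then exposed for 48hrs at their IC₅₀ concentration, with DMSO and cisplatin controls. Cells were trypsinized, washed in cold PBS and fixed in 70% ethanol at 4°C for 30 min. They were stained with PI in Triton X-100/RNase for 15 min at 37°C and imaged by fluorescence microscopy. Reported as mean ± S.E.M of triplicates.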

Assay [14] relates to U-87 MG. The experiment in a line: Induction of DNA damage in human U87 cells assessed as change in MDM2 gene expression at cytotoxic IC50 measured after 48 hrs […] relative to control. The assay is classed as functional, U-87MG ATCC. The essentials:
as §2

In assay [15] the test system is U-87 MG. The assay can be described thus: Cell cycle arrest in human U87 cells assessed as accumulation at S-phase at cytotoxic IC50 measured after 48 hrs by propidium iodide staining based fluorescence cell imaging analysis (reference value: 19.2%). In kind it is functional, U-87MG ATCC. The essentials: as §4
Assay [16] can be described thus: Inhibition of RTK/PI3K/AKT/mTOR signaling in human U87 cells assessed as down regulation of CCDC186 gene expression at cytotoxic IC50 measured after 48 hrs relative to control. The settings on record: U-87MG ATCC. In kind it is cell-based. The essentials:
as §1

A short description of assay [17]: Inhibition of RTK/PI3K/AKT/mTOR signaling in human U87 cells assessed as down regulation of ZNF106 gene expression at cytotoxic IC50 measured after 48 hrs relative to control. The assay is classed as cell-based. The settings on record: U-87MG ATCC. The gist of the method:
as §3

For assay [18], the system named is U-87 MG. The experiment in a line: Cell cycle arrest in human U87 cells assessed as change in YWHAG gene expression at cytotoxic IC50 measured after 48 hrs […] relative to control. The assay is classed as functional, U-87MG ATCC. The essentials:
as §2

Assay [19] can be described thus: Inhibition of RTK/PI3K/AKT/mTOR signaling in human U87 cells assessed as up regulation of INHBE gene expression at cytotoxic IC50 measured after 48 hrs relative to control. The settings on record: U-87MG ATCC. In kind it is cell-based. The gist of the method:
as §3

Assay [20] can be described thus: Inhibition of RTK/PI3K/AKT/mTOR signaling in human U87 cells assessed as down regulation of ATP6V0D1 gene expression at cytotoxic IC50 measured after 48 hrs relative to control. In kind it is cell-based. The settings on record: U-87MG ATCC. The essentials:
as §1

The nature of assay [21]: Inhibition of RTK/PI3K/AKT/mTOR signaling in human U87 cells assessed as up regulation of Rab acceptor 1 gene expression at cytotoxic IC50 measured after 48 hrs relative to control. The settings on record: U-87MG ATCC. In kind it is cell-based. The essentials:
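U87 cells were exposed for 48 hrs at 37°C under 5% CO₂, with cisplatin and untreated controls, all in triplicate. RNA was isolated by the same protocol for every sample and expression profiled from mapped reads. Differential expression against untreated cells was called in DESeq2 (q-value < 0.05, fold change > 1.5).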

Assay [22] can be described thus: Inhibition of RTK/PI3K/AKT/mTOR signaling in human U87 cells assessed as down regulation of COG1 gene expression at cytotoxic IC50 measured after 48 hrs relative to control. The assay is classed as cell-based. The settings on record: U-87MG ATCC. The essentials:
as §1

A short description of assay [23]: Inhibition of RTK/PI3K/AKT/mTOR signaling in human U87 cells assessed as up regulation of ADP ribosylation factor like GTPase 6 interacting protein 5 gene expression at cytotoxic IC50 measured after 48 hrs relative to control. In kind it is cell-based. The settings on record: U-87MG ATCC. The essentials:
as §3

Structures are written as SMILES. The source made the active and inactive calls. The calls are words filed in the database; no cut-off is given here.

With `CC(=O)C(=NNc1ccccc1C#N)C(C)=O`, the log2FC in the assay with U-87 MG [1] was 3.078; with U-87 MG [2], -3.569; in assay [3], -1.69; with U-87 MG [5], -1.416; in assay [7], 2.89; in assay [8], 0.868. Besides, the log2FC in assay [11] is 0.505; in assay [12], 0.702; in [16], -0.865; in assay [17] it was -0.749; in assay [19], 2.96; in assay [20], -1.21. Further, the log2FC in [21] was 0.839; in assay [22], -0.632; in assay [23], 0.661. Moreover, the “fold change (FC)” value in the assay with U-87 MG [4] was 1.009; with U-87 MG [6], 1.668; in the assay with U-87 MG [9], 1.519; with U-87 MG [13], 1.714; with U-87 MG [14], 1.471; in the assay with U-87 MG [18] it was -0.7503. The Activity in the assay on U-87 MG [10] turned out to be 60.2%; with U-87 MG [15] it was 2.8%. In addition, in the assay on LN-229, the result was Active.
